# Calls of active or inactive are those of the source. No cut-off for these calls is given here.
# How the values were obtained:
# [1] = species on record: Bos taurus; test: Ratio of IC50 of drug to IC50 of colchicine for calf brain tubulin polymerization
# How it was run: (§1)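 Calf brain tubulin purified by three assembly–disassembly cycles, used at a final 2–3 mg/mL in pH 6.6 buffer (0.1 M MES, 0.5 mM MgCl2, 2 mM EGTA, 1 mM GTP). Assembly followed by turbidity at 400 nm at 37 °C.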
# [2] = system: B16; test: Cytotoxicity against mouse B16 cells assessed as cell viability after 48 hrs by MTT test; format: functional, cell-based; conditions: B16, 48 h
# How it was run: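 Murine B16 melanoma cells grown in DMEM with 2 mM L-glutamine, 10% FBS and penicillin/streptomycin at 37 °C, 5% CO2. Cells plated at 5000/well. After 24 h, compound added in triplicate at final 0.25 ng/mL to 25 µg/mL in 10-fold dilutions (DMSO stock, 1% DMSO controls). IC50 from 3–7 independent triplicate experiments.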
# [3] = system: EA.hy 926; test: Induction of morphological changes in human EA.hy 926 cells assessed as rounding up after 2 hrs; format: functional
# How it was run: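 EA.hy 926 cells (HUVEC–A549 fusion line) grown in DMEM with 2 mM glutamine, 10% FBS and penicillin/streptomycin at 37 °C, 5% CO2. Plated at 5000 cells/well and exposed in triplicate to 10-fold dilutions for 2 h. Solvent control was 1% DMSO. Wells photographed at the centre. Value is the lowest concentration at which rounding up was seen.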
# [4] = Inhibition of tubulin polymerization; how it was run: as §1
Structure (SMILES),Activity [1],IC50 [2] [µM],Activity [3] [µM],Ratio IC50 [1],IC50 [4] [nM]
COc1cc2[nH]cc(C(=O)c3cc(OC)c(OC)c(OC)c3)c2cc1OS(C)(=O)=O,inactive,13.7,14.35,–,–
COc1cc2c(C(=O)c3cc(OC)c(OC)c(OC)c3)c[nH]c2cc1O,–,5.07,8.74,12,–
COc1cc2c(c(OC)c1OC)-c1ccc(OC)c(=O)cc1[C@@H](NC(C)=O)CC2 [COLCHICINE],–,0.031,0.003,–,–
COc1cc2c(C(=O)c3cc(OC)c(OC)c(OC)c3)c[nH]c2cc1OS(C)(=O)=O,inactive,32.4,28.71,–,–
COc1ccc(/C=C\c2cc(OC)c(OC)c(OC)c2)cc1O [COMBRETASTATIN A4],–,0.003,0.008,0.7,2200
COc1ccc2c(C(=O)c3cc(OC)c(OC)c(OC)c3)c[nH]c2c1,–,0.013,0.007,0.4,2800
COc1cc2c(cc1OS(C)(=O)=O)c(C(=O)c1cc(OC)c(OC)c(OC)c1)cn2S(=O)(=O)c1ccccc1,–,3.29,10.86,15,–
COc1cc(C(=O)c2c[nH]c3c(OS(C)(=O)=O)c(OC)ccc23)cc(OC)c1OC,–,0.17,0.013,2.7,–
COc1cc2c(C(=O)c3cc(OC)c(OC)c(OC)c3)cn(S(=O)(=O)c3ccccc3)c2cc1OS(C)(=O)=O,–,3.14,1.3,18,–
